Reference: paper PMC7042484 (Redox Biology, 2020)
Entries after “also recorded” stand apart in the source; their conditions may differ.

Experiments:
human NOX2 [1] = molecular target: T1, human NOX2 (Homo sapiens, UniProt P04839); assay: Initial evaluation on NOX2 membrane preparations; type: biochemical; details: for inhibition of NOX2 (in words): 100 μM compound, membranes
T1 sequence (P04839 2-570 limits assumed): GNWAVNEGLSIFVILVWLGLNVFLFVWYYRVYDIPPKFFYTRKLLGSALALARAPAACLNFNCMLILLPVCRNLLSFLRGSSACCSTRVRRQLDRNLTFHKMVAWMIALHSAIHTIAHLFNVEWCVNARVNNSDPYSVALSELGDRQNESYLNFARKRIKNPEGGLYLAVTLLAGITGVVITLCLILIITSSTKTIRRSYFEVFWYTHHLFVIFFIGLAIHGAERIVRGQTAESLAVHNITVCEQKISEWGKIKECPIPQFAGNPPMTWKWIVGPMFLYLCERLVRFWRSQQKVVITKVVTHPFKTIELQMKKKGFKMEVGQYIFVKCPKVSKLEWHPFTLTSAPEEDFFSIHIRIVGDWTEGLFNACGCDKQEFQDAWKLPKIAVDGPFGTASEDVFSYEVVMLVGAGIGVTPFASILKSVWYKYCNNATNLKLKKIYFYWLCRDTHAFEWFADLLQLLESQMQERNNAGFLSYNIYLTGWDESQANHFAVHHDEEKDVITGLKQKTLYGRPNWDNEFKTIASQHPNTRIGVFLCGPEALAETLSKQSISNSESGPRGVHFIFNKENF
T1 sequence (P13498 2-195 partner limits assumed): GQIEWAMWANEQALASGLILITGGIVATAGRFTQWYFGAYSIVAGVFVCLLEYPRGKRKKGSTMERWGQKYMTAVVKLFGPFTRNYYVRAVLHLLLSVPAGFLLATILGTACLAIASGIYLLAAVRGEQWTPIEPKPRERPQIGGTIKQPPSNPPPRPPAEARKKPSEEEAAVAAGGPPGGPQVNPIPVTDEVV

xanthine oxidase = xanthine oxidase (Bos taurus, UniProt P80457); assay: Xanthine Oxidase assay; type: biochemical; details: 100 μM compound, hypoxanthine, Amplex Red/peroxidase
xanthine oxidase, sequence (P80457 whole entry): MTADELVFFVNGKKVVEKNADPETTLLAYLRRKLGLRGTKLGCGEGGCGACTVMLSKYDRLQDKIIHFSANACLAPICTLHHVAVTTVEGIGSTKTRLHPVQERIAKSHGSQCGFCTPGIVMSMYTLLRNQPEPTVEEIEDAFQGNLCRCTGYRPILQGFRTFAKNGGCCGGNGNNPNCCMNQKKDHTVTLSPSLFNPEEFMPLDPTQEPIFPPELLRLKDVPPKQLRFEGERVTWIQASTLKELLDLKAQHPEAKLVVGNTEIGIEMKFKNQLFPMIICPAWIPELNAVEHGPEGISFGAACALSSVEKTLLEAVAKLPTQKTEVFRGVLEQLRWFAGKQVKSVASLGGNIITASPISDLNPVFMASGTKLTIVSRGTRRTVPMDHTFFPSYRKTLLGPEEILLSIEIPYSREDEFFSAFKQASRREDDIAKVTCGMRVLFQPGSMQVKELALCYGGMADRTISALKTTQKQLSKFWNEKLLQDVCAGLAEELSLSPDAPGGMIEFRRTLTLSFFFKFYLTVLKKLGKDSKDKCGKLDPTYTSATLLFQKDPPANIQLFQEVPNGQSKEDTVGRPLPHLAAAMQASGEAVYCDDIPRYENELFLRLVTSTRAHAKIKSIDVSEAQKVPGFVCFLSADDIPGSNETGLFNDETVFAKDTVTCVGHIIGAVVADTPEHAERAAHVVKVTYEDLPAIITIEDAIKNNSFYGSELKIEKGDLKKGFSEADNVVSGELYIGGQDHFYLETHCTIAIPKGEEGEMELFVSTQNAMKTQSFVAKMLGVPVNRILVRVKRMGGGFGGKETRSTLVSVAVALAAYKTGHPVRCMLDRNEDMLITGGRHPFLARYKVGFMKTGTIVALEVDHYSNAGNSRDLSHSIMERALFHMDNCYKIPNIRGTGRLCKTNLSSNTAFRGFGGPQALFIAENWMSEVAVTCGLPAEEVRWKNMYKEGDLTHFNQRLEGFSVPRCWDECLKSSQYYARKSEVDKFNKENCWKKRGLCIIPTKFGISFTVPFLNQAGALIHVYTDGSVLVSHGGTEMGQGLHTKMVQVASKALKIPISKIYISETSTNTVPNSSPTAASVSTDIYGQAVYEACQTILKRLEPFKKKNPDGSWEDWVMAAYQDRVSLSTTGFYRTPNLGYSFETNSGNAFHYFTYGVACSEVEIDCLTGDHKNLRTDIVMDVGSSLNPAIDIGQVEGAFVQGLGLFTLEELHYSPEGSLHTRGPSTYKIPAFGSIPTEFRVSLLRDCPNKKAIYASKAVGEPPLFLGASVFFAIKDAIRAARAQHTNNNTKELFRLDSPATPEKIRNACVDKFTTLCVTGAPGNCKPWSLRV
Outline: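 Compound (100 μM) with xanthine oxidase, 100 μM Amplex Red, 0.4 U/mL horseradish peroxidase and 0.2 mM hypoxanthine. 15 min at 37 °C; H2O2-derived resorufin read by fluorescence, ex 530/em 590 nm.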

human NOX4 = molecular target: T2, human NOX4 (Homo sapiens, UniProt Q9NPH5); assay: Initial evaluation on NOX4 membrane preparations; type: biochemical; details: for inhibition of NOX4 (in words): 100 μM compound, membranes
T2 sequence (Q9NPH5 1-578): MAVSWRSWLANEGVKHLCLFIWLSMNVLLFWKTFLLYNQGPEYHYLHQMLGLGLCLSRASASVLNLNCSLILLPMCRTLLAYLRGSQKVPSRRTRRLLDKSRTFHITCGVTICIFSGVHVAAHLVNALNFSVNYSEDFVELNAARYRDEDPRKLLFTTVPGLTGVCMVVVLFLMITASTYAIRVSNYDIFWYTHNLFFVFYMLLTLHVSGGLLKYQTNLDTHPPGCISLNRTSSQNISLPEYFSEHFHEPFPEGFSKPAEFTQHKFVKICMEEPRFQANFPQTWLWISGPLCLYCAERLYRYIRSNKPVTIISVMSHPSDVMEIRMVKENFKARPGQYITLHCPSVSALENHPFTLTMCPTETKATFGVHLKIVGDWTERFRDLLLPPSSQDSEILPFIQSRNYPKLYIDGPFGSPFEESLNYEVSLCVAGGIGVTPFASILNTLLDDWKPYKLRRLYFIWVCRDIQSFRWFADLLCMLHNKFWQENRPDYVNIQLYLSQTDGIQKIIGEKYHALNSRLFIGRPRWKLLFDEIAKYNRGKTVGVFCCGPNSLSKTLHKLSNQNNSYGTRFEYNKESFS
T2 sequence (P13498 2-195 partner limits assumed): T1 sequence (P13498 2-195 partner limits assumed)
Outline: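 NOX4-p22 membranes from transfected HEK293 EBNA-1 cells, compound 100 μM, 10 min preincubation at 4 °C in PBS. Amplex Red: 100 μg membranes, 12.5 μM Amplex Red, 0.02 U/ml HRP, 40 μM FAD, started with 40 μM NADPH, ex 572/em 583 nm. CBA: 50 μg membranes, 20 μM FAD, then 200 μM coumarin boronic acid and 50 μM NADPH, ex 320/em 430 nm.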

[2] = MCLA auto-oxidation assay; details: 100 μM compound
bacterial NOX5 [3] = molecular target: T3, bacterial NOX5 (Cylindrospermum stagnale, UniProt K9WT99); assay: Initial evaluation on NOX5 membrane preparations; type: biochemical; details: for inhibition of NOX5 (in words): 100 μM compound, membranes
T3 sequence (K9WT99 1-693): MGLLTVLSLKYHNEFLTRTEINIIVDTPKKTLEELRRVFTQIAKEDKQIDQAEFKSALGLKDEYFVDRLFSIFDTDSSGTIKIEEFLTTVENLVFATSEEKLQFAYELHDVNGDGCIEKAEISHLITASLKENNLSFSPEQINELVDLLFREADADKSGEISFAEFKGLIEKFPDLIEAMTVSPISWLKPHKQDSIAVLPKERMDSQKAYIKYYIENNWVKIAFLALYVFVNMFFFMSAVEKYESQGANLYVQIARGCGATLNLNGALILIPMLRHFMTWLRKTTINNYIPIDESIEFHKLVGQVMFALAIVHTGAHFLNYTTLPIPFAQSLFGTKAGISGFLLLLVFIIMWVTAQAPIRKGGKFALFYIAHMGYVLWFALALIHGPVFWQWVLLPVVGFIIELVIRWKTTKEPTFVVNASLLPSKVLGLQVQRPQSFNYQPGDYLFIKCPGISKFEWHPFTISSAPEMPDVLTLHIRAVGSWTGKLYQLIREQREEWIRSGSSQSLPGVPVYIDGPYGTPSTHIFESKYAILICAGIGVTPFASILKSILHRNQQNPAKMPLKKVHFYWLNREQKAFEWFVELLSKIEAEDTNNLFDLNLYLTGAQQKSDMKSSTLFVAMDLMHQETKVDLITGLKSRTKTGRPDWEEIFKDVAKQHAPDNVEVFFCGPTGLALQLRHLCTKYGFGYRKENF

[4] = tested on: wild-type NOX5 dehydrogenase domain; assay: Thermal shift analysis on purified NOX5 dehydrogenase domain; type: binding, Cylindrospermum stagnale; details: inflection temperature Ti, 35–95 °C
Outline: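 Wild-type purified NOX5 dehydrogenase domain, with or without ligand, heated from 35 °C to 95 °C over 3 min on a Tycho system; inflection temperature (Ti) determined.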

bacterial NOX5 [5] = molecular target: T3, bacterial NOX5; assay: MCLA assay on NOX5 membranes; type: biochemical
Outline: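 E. coli membranes carrying FLAG-(His)8-SUMO-tagged C. stagnale NOX5, 12 μg, in PBS with 1 mM CaCl2, 0.5 μM FAD and 1 μM MCLA. Compound (100 μM single point, or concentration series) 10 min at 25 °C. Started with 200 μM NADPH; chemiluminescence read. Membranes lacking NOX5 set noise level. IC50 by sigmoidal fit, % of untreated control.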

[6] = Amplex Red/peroxidase assay in the absence of a NOX enzyme; details: 100 μM compound, no NOX enzyme, NADPH present
Outline: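 Compound (100 μM) added to the Amplex Red/horseradish peroxidase H2O2 read-out with NADPH present but no NOX membranes, to probe reagent interference. Resorufin fluorescence read on a plate reader.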

human NOX2 [7] = molecular target: T1, human NOX2; assay: MCLA assay on NOX2 membranes; type: biochemical; details: 100 μM compound
[8] = NADH-PMS superoxide-scavenging assay; details: 100 μM compound, PMS-NADH/nitroblue tetrazolium
Outline: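 Non-enzymatic superoxide generation in 16 mM Tris-HCl pH 8.0 with 80 μM nitroblue tetrazolium and 70 μM NADH plus compound (100 μM). Started with 5 μM phenazine methosulfate; 5 min at 25 °C; A560. SOD as positive control; lower absorbance than the negative control scored as scavenging.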

[9] = molecular target: T4, wild-type dehydrogenase domain of bacterial NOX5 (Cylindrospermum stagnale, UniProt K9WT99); assay: NADPH-depletion assay on purified wild-type NOX5 dehydrogenase domain; type: biochemical
T4 sequence (K9WT99 413-693): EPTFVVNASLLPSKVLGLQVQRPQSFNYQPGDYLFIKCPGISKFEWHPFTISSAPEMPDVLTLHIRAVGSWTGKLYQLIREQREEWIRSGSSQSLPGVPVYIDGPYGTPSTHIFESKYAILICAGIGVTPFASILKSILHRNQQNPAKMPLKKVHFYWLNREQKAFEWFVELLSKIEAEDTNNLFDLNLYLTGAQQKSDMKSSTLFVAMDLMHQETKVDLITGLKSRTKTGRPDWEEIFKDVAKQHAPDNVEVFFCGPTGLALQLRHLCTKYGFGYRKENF

[10] = molecular target: full-length bacterial NOX5 (Cylindrospermum stagnale, UniProt K9WT99); assay: biochemical
[11] = molecular target: C-terminal mutant dehydrogenase domain of bacterial NOX5; assay: NADPH-depletion assay on C-terminal mutant NOX5 dehydrogenase domain; type: biochemical, Cylindrospermum stagnale; details: uncompetitive, low-activity mutant of the dehydrogenase domain
[12] = molecular target: T5, wild-type dehydrogenase domain of NOX5 (Cylindrospermum stagnale, UniProt K9WT99); assay: Microscale thermophoresis binding assay on purified NOX5 dehydrogenase domain
T5 sequence (K9WT99 413-693): T4 sequence (K9WT99 413-693)
Outline: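 Microscale thermophoresis with fluorescently labelled wild-type NOX5 dehydrogenase domain (~200 nM). Ligand given as 16 serial dilutions up to 6.4 mM in 50 mM Hepes, 240 mM NaCl, 0.5% glycerol, 250 μM FAD, 0.1% pluronic acid, pH 7.5. Incubated 10 min at 25 °C; recorded at 25 °C, red channel. Kd from binding isotherms, triplicate, standard deviation.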

NOXs = assay: Initial evaluation of NOX inhibitors, isoform not specified; type: biochemical; details: 100 μM compound

| Structure (SMILES) | inhibition of NOX2 (in words) (human NOX2 [1]) | inhibition of the hydrogen peroxide-producing activity of xanthine oxidase (xanthine oxidase) | inhibition of NOX4 (in words) (human NOX4) | interference with MCLA auto-oxidation [2] | inhibition of NOX5 (in words) (bacterial NOX5 [3]) | superoxide scavenging [8] | other results |
| --- | --- | --- | --- | --- | --- | --- | --- |
| CC1=C(O)C(=O)C=C2C1=CC=C1[C@@]2(C)CC[C@@]2(C)[C@@H]3C[C@](C)(C(=O)O)CC[C@]3(C)CC[C@]12C [celastrol] | full | powerful inhibitions | full | interfered with the MCLA auto-oxidation | full |  | stabilising effect in thermal shift analysis [4]: lack of any stabilising effect |
| CN(C)c1cccc(-c2c3c(=O)n(-c4ccccc4Cl)[nH]c3cc(=O)n2C)c1 [GKT137831] |  | powerful inhibitions | strong NOX4 inhibitors | substantial interference |  |  | inhibition of NOX5 with the MCLA-based protocol (in words) (bacterial NOX5 [5]; 100 μM compound, MCLA assay): moderately active; interference on the Amplex Red/peroxidase assay [6]: substantial interference; inhibition of NOX2 with MCLA (in words) (human NOX2 [7]): moderately active |
| CC(C)c1c(C(=O)Nc2ccccc2)c(-c2ccccc2)c(-c2ccc(F)cc2)n1CC[C@@H](O)C[C@@H](O)CC(=O)O [Atorvastatin] |  |  |  |  |  |  | inhibition at 100 µM (bacterial NOX5 [3]; read-out: inhibition of NOX5): ~50% |
| O=c1c2ccccc2[se]n1-c1ccccc1 [ebselen] | full | powerful inhibitions | full | substantial interference | full |  | interference on the Amplex Red/peroxidase assay [6]: substantial interference; stabilising effect in thermal shift analysis [4]: lack of any stabilising effect |
| C1CCC(C(CC2CCCCN2)C2CCCCC2)CC1 (stereo not drawn) [perhexiline] |  |  |  | interfered with the MCLA auto-oxidation | not against NOX5 |  | inhibition at 100 µM (human NOX2 [1]; read-out: inhibition of NOX2): 40 to 70%; inhibition at 100 µM (human NOX4; read-out: inhibition of NOX4): 40 to 70% |
| OCCN1CCN(CCCN2c3ccccc3Sc3ccc(C(F)(F)F)cc32)CC1 [fluphenazine] |  | powerful inhibitions |  |  |  | mild scavenging activities |  |
| CN(C)CCCN1c2ccccc2Sc2ccccc21 [promazine] |  | powerful inhibitions |  |  |  |  |  |
| c1ccc2c(c1)[I+]c1ccccc1-2 [DPI, Diphenylene iodonium] | full | powerful inhibitions; also recorded: inhibits xanthine oxidase | full |  | full |  | IC50 (bacterial NOX5 [5]): 3.28 ± 1.32 µM; αKi ([9]; wild-type domain, exogenous FAD 300 μM): 127 ± 13 µM; Ki [10]: 0.98 ± 0.14 µM; αKi [11]: 0.42 ± 0.06 µM |
| CC1=NN(c2ccccc2)CC1 [3-methyl-1-phenyl-2-pyrazoline] |  | powerful inhibitions |  |  |  |  |  |
| OCCN1CCN(CCCN2c3ccccc3Sc3ccc(Cl)cc32)CC1 [perphenazine] |  | powerful inhibitions |  |  |  | mild scavenging activities |  |
| Cc1ccc(C(=O)Nc2ccc(S(=O)(=O)O)c3cc(S(=O)(=O)O)cc(S(=O)(=O)O)c23)cc1NC(=O)c1cccc(NC(=O)Nc2cccc(C(=O)Nc3cc(C(=O)Nc4ccc(S(=O)(=O)O)c5cc(S(=O)(=O)O)cc(S(=O)(=O)O)c45)ccc3C)c2)c1 [suramin] | full |  | full |  | full | strong superoxide scavenger | Ki [9]: 0.39 ± 0.05 µM; Kd [12]: 52.2 ± 1.1 µM; stabilising effect in thermal shift analysis [4]: lack of any stabilising effect |
| CC1=CC(=O)c2c(O)cccc2C1=O [plumbagin] |  |  |  |  |  |  | pattern of NOX inhibition (in words) (NOXs): assay-dependent inhibitory activities |
| O=c1[nH]c2ccccc2c2ccccc12 [phenanthridinone, 6(5H)-phenanthridinone] |  |  |  |  |  | mild scavenging activities | pattern of NOX inhibition (in words) (NOXs): assay-dependent inhibitory activities |
